Here are results for 17 compounds from ChEMBL document CHEMBL1124784, “Synthesis and bioactivity of a new class of rigid glutamate analogues. Modulators of the N-methyl-D-aspartate receptor” (1990).

In assay [1] the test system is Cerebellar granule neurone. Nature of the assay: Stimulation caused by aspartate in Cerebellar Granule Cells over basal stimulation. Format: functional, Rattus norvegicus. A digest of the protocol:
(§1)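 Cerebellar granule cells preincubated 15 min with 50 μM azetidine, then 10 min without (basal) or with 10 μM glutamate or 10 μM aspartate; 45Ca2+ influx measured. Percent stimulation relative to agonist alone (100%) after subtracting respective basal values; means ± SEM of four experiments.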

For assay [2], the system named is Cerebellar granule neurone. Nature of the assay: Influx of calcium in Cerebellar Granule Cells of rat after 10 min of incubation with compound and 10 uM aspartate. Format: functional. A digest of the protocol: as §1
The subject of assay [3] is Cerebellar granule neurone. The assay is described as follows: Influx of calcium in Cerebellar Granule Cells of rat after 10 min of incubation with compound. Format: functional. The method, boiled down:
as §1

Assay [4] has as its system Cerebellar granule neurone. The assay is described as follows: Stimulation caused by Glutamate in Cerebellar Granule Cells over basal stimulation. Format: functional, Rattus norvegicus. A digest of the protocol:
as §1

Assay [5] concerns Cerebellar granule neurone. Nature of the assay: Influx of calcium in Cerebellar Granule Cells of rat after 10 min of incubation with compound and 10 uM glutamate. Format: functional. A digest of the protocol: as §1
Assay [6] concerns Cerebellar granule neurone. The assay is described as follows: Ability to induce calcium uptake in cerebellar granule cells was determined at 50 uM concentration in presence of 50 uM NMDA (control = 91+/-6.5). Format: functional, Rattus norvegicus. A digest of the protocol:
(§2)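 Rat cerebellar granule cells (8-day-old rats), cultured 8–9 days; HEPES saline pH 7.35 with 1.3 mM CaCl2, 45CaCl2 tracer 10 min, then azetidine 50 μM 15 min at 37 °C, then agonist 10 min. Kainate/quisqualate media held 1 mM MgCl2 and 10 μM CPP. Choline/EGTA wash stop; 45Ca uptake per mg protein.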

Assay [7] relates to Cerebellar granule neurone. The assay is described as follows: Stimulation caused by Aspartate in Cerebellar Granule Cells at 50 uM concentration in presence of 100 uM quisqualate. Format: functional, Rattus norvegicus. A digest of the protocol: as §2
Assay [8] has as its system Cerebellar granule neurone. The assay is described as follows: Ability to induce calcium uptake in cerebellar granule cells was determined at 50 uM concentration in presence of 100 uM kainate (control = 56+/-3.7). Format: functional, Rattus norvegicus. A digest of the protocol: as §2
The species named for assay [9] is Rattus norvegicus. The assay is described as follows: Effect on fractional [3H]GABA release from rat forebrain neurons in culture. Format: functional. A digest of the protocol:
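Embryonic rat forebrain neurons cultured 8–9 days, loaded with 1 μCi/mL [3H]GABA 60–90 min at 37 °C, washed eight times at 5 min intervals in Mg2+-free HEPES saline, then agonist added; CGS 19755 (100 μM) where used added 5 min before. Evoked efflux minus basal, as fraction of remaining cell tritium (SDS-solubilized); 4–6 wells.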

Assay [10] has as its system Cerebellar granule neurone. Nature of the assay: Stimulation caused by Aspartate in Cerebellar Granule Cells at 50 uM concentration in presence of 100 uM kainate. Format: functional, Rattus norvegicus. The method, boiled down: as §2
In assay [11] the test system is Cerebellar granule neurone. The assay is described as follows: Stimulation caused by Aspartate in Cerebellar Granule Cells at 50 uM concentration in presence of 10 uM CPP. Format: functional, Rattus norvegicus. A digest of the protocol: as §2
In assay [12] the test system is Cerebellar granule neurone. The assay is described as follows: Ability to induce calcium uptake in cerebellar granule cells was determined at 50 uM concentration in presence of 1 uM glutamate (control= 39+/-3.8). Format: functional, Rattus norvegicus. A digest of the protocol:
as §2

The subject of assay [13] is Cerebellar granule neurone. Nature of the assay: Stimulation caused by Aspartate in Cerebellar Granule Cells at 50 uM concentration in presence of 1 uM glutamate. Format: functional, Rattus norvegicus. A digest of the protocol:
as §2

The test system of assay [14] is Cerebellar granule neurone. The assay is described as follows: Stimulation caused by Aspartate in Cerebellar Granule Cells at 50 uM concentration in presence of 50 uM NMDA. Format: functional, Rattus norvegicus. The method, boiled down:
as §2

Assay [15] relates to Cerebellar granule neurone. Nature of the assay: Stimulation caused by Aspartate in Cerebellar Granule Cells at 50 uM concentration in presence of 10 uM aspartate.
The subject of assay [16] is Cerebellar granule neurone. The assay is described as follows: Ability to induce calcium uptake in cerebellar granule cells was determined at 50 uM concentration in presence of 100 uM quisqualate (control=15+/-1.2). Format: functional, Rattus norvegicus. A digest of the protocol: as §2
For assay [17], the system named is Cerebellar granule neurone. The assay is described as follows: Ability to induce calcium uptake in cerebellar granule cells was determined at 50 uM concentration in presence of 10 uM CPP (control= 5.4+/-0.3). Format: functional, Rattus norvegicus. A digest of the protocol:
as §2

The subject of assay [18] is Cerebellar granule neurone. Nature of the assay: Ability to induce calcium uptake in cerebellar granule cells was determined at 50 uM concentration in presence of 10 uM aspartate (control = 43+/-2.9).
In assay [19] the test system is Cerebellar granule neurone. Nature of the assay: Stimulation caused by Aspartate in Cerebellar Granule Cells at 50 uM concentration. Format: functional, Rattus norvegicus. A digest of the protocol:
as §2

Assay [20] has as its system Cerebellar granule neurone. The assay is described as follows: Ability to induce calcium uptake in cerebellar granule cells was determined at 50 uM concentration (control= 16+/-1.5). Format: functional, Rattus norvegicus. The method, boiled down: as §2
Assay [21] is filed under the species Rattus norvegicus. Nature of the assay: Effect on fractional [3H]GABA release from rat forebrain neurons in culture in the presence of 100 uM CGS 19755.

Values joined by “and” are separate entries in the source; they are usually repeats but may differ in a detail not shown here. Identical values can stand only once.

`O=C(O)[C@@H]1CCN1` came in with a Stimulation in assay [1] of 105%. The Influx in [2] worked out at 44.5 nM/mg; in assay [3], 16 nM/mg.

On to `O=C(O)[C@H]1C[C@@H](C(=O)O)N1Cc1ccccc1`, for which, in assay [3], the Influx was 15 nM/mg.

With `COC(=O)[C@@H]1C[C@H](C(=O)OC)N1`, in [3], the Influx stood at 19 nM/mg.

On to `NC(=O)[C@@H]1C[C@H](C(=O)O)N1`, for which, in [3], the Influx was determined as 20 nM/mg.

On to `CC(C)(C)OC(=O)[C@H]1C[C@@H](C(=O)O)N1`, for which the Stimulation in [1] is recorded as 136%; in assay [4], 144%. For the same compound, the Influx amounted to 52 nM/mg in assay [2], 67 nM/mg in assay [5] and 15 nM/mg in [3].

Consider `NC(=O)[C@@H]1C[C@H](C(N)=O)N1`, for which the Influx in [3] was 15 nM/mg.

In the case of `COC(=O)[C@@H]1C[C@@H](C(=O)OC(C)(C)C)N1`, the Stimulation in [4] turned out to be 105%. Moreover, the figures for the Influx in [5] and in assay [3] were 52 nM/mg and 15 nM/mg, respectively.

For `CC(=O)N1[C@@H](C(=O)O)C[C@H]1C(=O)O`, the Influx in assay [3] came out at 16 nM/mg.

With `CCCCCCN1[C@@H](C(=O)O)C[C@H]1C(=O)O`, the Influx in assay [3] was 16 nM/mg.

Turning to `O=C(O)[C@H]1C[C@@H](CO)N1`, the Influx in assay [2] was determined as 58 nM/mg; in [3], 19 nM/mg.

For `COC(=O)[C@H]1C[C@@H](C(=O)O)N1`, the Influx in assay [3] worked out at 18 nM/mg.

Turning to `O=C(O)[C@@H]1C[C@H](C(=O)O)N1`, the Stimulation in assay [1] was 175%; in [7], 100%; in [10], 93%; in assay [4] it was 186%; in assay [11] it was 91%; in assay [13] it was 268%. The figures for the Stimulation in [14], in [15] and in assay [19] were 151%, 193% and 144%, respectively. The Influx in assay [6] amounted to 136 nM/mg; in assay [8], 52 nM/mg; in [2], 68 nM/mg; in assay [12] it was 85 nM/mg; in assay [16] it was 15 nM/mg; in assay [17], 4.9 nM/mg. Further, the Influx in assay [18] was 75 nM/mg; in [5], 92 nM/mg; in [20], 23 nM/mg; in assay [3] it was 25 nM/mg and 21 nM/mg. In addition, the Release in the assay filed under Rattus norvegicus [9] was 1.04%; in the assay listed under Rattus norvegicus [21], -0.08%.

Take `CC(C)(C)OC(=O)[C@@H]1C[C@@H](C(=O)O)N1`: in assay [4], the Stimulation was found to be 97%. The results for the Influx in assay [5] and in [3] were 51 nM/mg and 16 nM/mg, respectively.

For the compound `COC(=O)[C@H]1C[C@@H](C(=O)OC(C)(C)C)N1`, the values for the Stimulation in [1] and in [4] were 107% and 111%, respectively. In addition, the Influx in assay [2] was 43 nM/mg; in assay [5], 54 nM/mg; in assay [3], 14 nM/mg.

With `O=C(O)[C@@H]1C[C@@H](C(=O)O)N1`, the Stimulation in assay [4] turned out to be 106%. Also, the Influx was determined as 52 nM/mg in assay [5] and 14 nM/mg in assay [3].

Consider `C=C(C)[C@H]1CN[C@H](C(=O)O)[C@H]1CC(=O)O` [KAINIC ACID], for which the Release came to 2.65% in the assay filed under Rattus norvegicus [9] and 2.63% in the assay filed under Rattus norvegicus [21].

Consider `CN[C@H](CC(=O)O)C(=O)O` [N-METHYL-D-ASPARTIC ACID (NMDA)], for which the Release worked out at 0.73% in the assay listed under Rattus norvegicus [9] and 0.09% in the assay listed under Rattus norvegicus [21].
